Tests used:
Cytochrome P450 2C8 [1] = biological target: T1, Cytochrome P450 2C8 (Homo sapiens, UniProt P10632); assay: Unbound intrinsic clearance in human recombinant CYP2C8 expressed in insect cells assessed as enzyme-mediated 2-despiperidyl-2-amino repaglinide formation per nanomole of protein at 0.5 to 150 uM by LC-MS/MS method; format: ADME
T1 sequence (P10632 whole entry): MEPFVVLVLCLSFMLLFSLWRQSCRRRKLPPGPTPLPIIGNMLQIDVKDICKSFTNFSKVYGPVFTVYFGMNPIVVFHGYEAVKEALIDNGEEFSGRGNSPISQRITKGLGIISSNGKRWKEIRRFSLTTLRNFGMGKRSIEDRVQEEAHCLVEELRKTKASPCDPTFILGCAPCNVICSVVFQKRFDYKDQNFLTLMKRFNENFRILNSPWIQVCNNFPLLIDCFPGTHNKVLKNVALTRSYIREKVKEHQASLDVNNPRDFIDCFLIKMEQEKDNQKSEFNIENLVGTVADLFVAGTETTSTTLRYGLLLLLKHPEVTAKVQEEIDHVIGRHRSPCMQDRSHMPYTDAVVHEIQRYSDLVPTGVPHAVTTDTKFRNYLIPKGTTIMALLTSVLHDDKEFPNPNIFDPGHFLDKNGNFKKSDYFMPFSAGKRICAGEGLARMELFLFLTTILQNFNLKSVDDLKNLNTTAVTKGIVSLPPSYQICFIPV

Hepatocyte [2] = assay: Drug metabolism in human hepatocytes assessed as 3'-hydroxy repaglinide formation measured per 10^6 cells at 0.5 to 150 uM by LC-MS/MS method; format: ADME, cell-based
Hepatocyte [3] = assay: Unbound intrinsic clearance in human hepatocytes assessed as glucuronide formation measured per 10^6 cells at 0.5 to 150 uM by LC-MS/MS method; format: ADME, cell-based
Hepatocyte [4] = assay: Unbound intrinsic clearance in human hepatocytes assessed as 2-despiperidyl-2-(5-carboxypentylamine) repaglinide formation measured per 10^6 cells at 0.5 to 150 uM by LC-MS/MS method; format: ADME, cell-based
[5] = Unbound intrinsic clearance in human hepatic S9 fraction assessed as glucuronide formation measured per mg of protein at 0.5 to 150 uM by LC-MS/MS method; format: ADME, tissue-based, Liver; conditions: s9, 150 µM
[6] = Drug metabolism in human hepatocytes assessed as 2-despiperidyl-2-amino repaglinide formation by LC-MS/MS method; format: ADME, cell-based, Hepatocyte
[7] = Fraction metabolism via UGT in human hepatic S9 fraction; format: ADME, Liver
[8] = Drug metabolism in human hepatocytes assessed as 2-despiperidyl-2-(5-carboxypentylamine) repaglinide formation by LC-MS/MS method; format: ADME, cell-based, Hepatocyte
Cytochrome P450 2C8 [9] = biological target: T1, Cytochrome P450 2C8; assay: Unbound intrinsic clearance in human recombinant CYP2C8 expressed in insect cells assessed as enzyme-mediated 3'-hydroxy repaglinide formation per nanomole of protein at 0.5 to 150 uM by LC-MS/MS method; format: ADME
Cytochrome P450 3A4 [10] = biological target: T2, Cytochrome P450 3A4 (Homo sapiens, UniProt P08684); assay: Fraction metabolism via CYP3A4 in human hepatocytes; format: ADME, cell-based, Hepatocyte
Liver microsome [11] = assay: Drug metabolism in human liver microsomes assessed as 2-despiperidyl-2-amino repaglinide formation measured per mg of protein at 0.5 to 150 uM by LC-MS/MS method; format: ADME
Hepatocyte [12] = assay: Drug metabolism in human hepatocytes assessed as 2-despiperidyl-2-(5-carboxypentylamine) repaglinide formation measured per 10^6 cells at 0.5 to 150 uM by LC-MS/MS method; format: ADME, cell-based
[13] = Drug metabolism in human hepatic S9 fraction assessed as 3'-hydroxy repaglinide formation measured per mg of protein at 0.5 to 150 uM by LC-MS/MS method; format: ADME, Liver; conditions: s9, 150 µM
[14] = Drug metabolism in human hepatic S9 fraction assessed as 2-despiperidyl-2-amino repaglinide formation measured per mg of protein at 0.5 to 150 uM by LC-MS/MS method; format: ADME, Liver; conditions: s9, 150 µM
Liver microsome [15] = assay: Unbound intrinsic clearance in human liver microsomes assessed as glucuronide formation measured per mg of protein at 0.5 to 150 uM by LC-MS/MS method; format: ADME
Liver microsome [16] = assay: Drug metabolism in human liver microsomes assessed as 2-despiperidyl-2-(5-carboxypentylamine) repaglinide formation by LC-MS/MS method; format: ADME
[17] = Fraction metabolism via UGT in human liver microsomes; format: ADME
Cytochrome P450 2C8 [18] = biological target: T1, Cytochrome P450 2C8; assay: Fraction metabolism via CYP2C8 in human liver microsomes; format: ADME
[19] = Drug metabolism in human hepatic S9 fraction assessed as 3'-hydroxy repaglinide formation by LC-MS/MS method; format: ADME, Liver
[20] = Drug metabolism in human hepatocytes assessed as glucuronide formation by LC-MS/MS method; format: ADME, cell-based, Hepatocyte
Homo sapiens [21] = species: Homo sapiens; assay: Drug metabolism in human patient assessed as fold change in metabolite M2/M4 AUC ratio at 0.25 mg co-treated with telithromycin and montelukast relative to telithromycin and montelukast non-treated patient; format: ADME, organism-based; conditions: in vivo
Homo sapiens [22] = species: Homo sapiens; assay: Ratio of AUC in variable SLCO1B1 genotype human patient at 0.25 mg to AUC in variable SLCO1B1 genotype human patient at 0.25 mg co-treated with gemfibrozil; format: ADME, organism-based; conditions: in vivo
Homo sapiens [23] = species: Homo sapiens; assay: Drug metabolism in human patient assessed as fold change in metabolite M2/M1 AUC ratio at 0.25 mg co-treated with atorvastatin relative to atorvastatin non-treated patient; format: ADME, organism-based; conditions: in vivo
Homo sapiens [24] = species: Homo sapiens; assay: Ratio of AUC in human patient at 0.25 mg to AUC in human patient at 0.25 mg co-treated with atorvastatin; format: ADME, organism-based; conditions: in vivo
Homo sapiens [25] = species: Homo sapiens; assay: Drug metabolism in human patient assessed as fold change in metabolite M2/M1 AUC ratio at 0.25 mg co-treated with gemfibrozil on various time intervals relative to gemfibrozil non-treated patient; format: ADME, organism-based; conditions: in vivo
Cytochrome P450 3A4 [26] = biological target: T2, Cytochrome P450 3A4; assay: Unbound intrinsic clearance in human recombinant CYP3A4 expressed in insect cells assessed as enzyme-mediated 2-despiperidyl-2-amino repaglinide formation per nanomole of protein at 0.5 to 150 uM by LC-MS/MS method; format: ADME
Cytochrome P450 3A4 [27] = biological target: T2, Cytochrome P450 3A4; assay: Fraction metabolism via CYP3A4 in human hepatic S9 fraction; format: ADME, Liver
Homo sapiens [28] = species: Homo sapiens; assay: Drug metabolism in variable SLCO1B1 genotype containing human patient assessed as fold change in metabolite M2/M4 AUC ratio at 0.25 mg co-treated with gemfibrozil relative to gemfibrozil non-treated patient; format: ADME, organism-based; conditions: in vivo
Homo sapiens [29] = species: Homo sapiens; assay: Ratio of AUC in human patient at 0.25 mg to AUC in human patient at 0.25 mg co-treated with telithromycin and montelukast; format: ADME, organism-based; conditions: in vivo
Liver microsome [30] = assay: Unbound intrinsic clearance in human liver microsomes assessed as 2-despiperidyl-2-amino repaglinide formation measured per mg of protein at 0.5 to 150 uM by LC-MS/MS method; format: ADME
How it was run: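 Pooled HLM, 0.3 mg/ml, in 0.1 M phosphate pH 7.4 with 10 mM MgCl2 and NADPH regenerating system. Repaglinide at 8 levels, 0.5-150 μM; 37°C, 10 min. Metabolites by LC-MS/MS against authentic standards; fu_inc 0.85. Duplicates on three occasions.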

Liver microsome [31] = assay: Drug metabolism in human liver microsomes assessed as 3'-hydroxy repaglinide formation by LC-MS/MS method; format: ADME
Homo sapiens [32] = species: Homo sapiens; assay: Drug metabolism in human patient assessed as fold change in metabolite M2/M1 AUC ratio at 0.25 mg co-treated with telithromycin relative to telithromycin non-treated patient; format: ADME, organism-based; conditions: in vivo
Cytochrome P450 2C8 [33] = biological target: T1, Cytochrome P450 2C8; assay: Fraction metabolism via CYP2C8 in human hepatic S9 fraction; format: ADME, Liver
[34] = Half life in type 2 diabetes patient; format: ADME, organism-based; conditions: human, in vivo

T2 sequence (P08684 whole entry): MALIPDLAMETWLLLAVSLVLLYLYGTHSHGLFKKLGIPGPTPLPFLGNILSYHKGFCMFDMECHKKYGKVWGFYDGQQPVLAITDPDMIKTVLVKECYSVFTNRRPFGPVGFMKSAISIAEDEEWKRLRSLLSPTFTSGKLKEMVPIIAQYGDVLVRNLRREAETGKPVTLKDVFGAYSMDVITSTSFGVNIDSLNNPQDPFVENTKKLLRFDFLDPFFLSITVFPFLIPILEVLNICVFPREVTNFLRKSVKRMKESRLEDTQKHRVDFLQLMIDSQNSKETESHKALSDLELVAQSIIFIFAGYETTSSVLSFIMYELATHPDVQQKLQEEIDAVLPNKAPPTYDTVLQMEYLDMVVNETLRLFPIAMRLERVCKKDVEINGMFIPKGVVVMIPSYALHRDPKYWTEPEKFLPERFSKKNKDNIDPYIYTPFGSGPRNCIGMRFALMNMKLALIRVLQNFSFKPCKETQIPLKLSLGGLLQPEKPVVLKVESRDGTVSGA

CL free (Cytochrome P450 2C8 [1]): 3.7 µL/min/nmol
Vmax (Hepatocyte [2]): 28 pmol/min/10^6cells
CL free (Hepatocyte [3]): 0.13 uL/min/10^6cells
CL free (Hepatocyte [4]): 3.3 uL/min/10^6cells
CL free [5]: 1.8 µL/min/mg
Km [6]: 58 µM
Fm [7]: 0.2
Km [8]: 28 µM
CL free (Cytochrome P450 2C8 [9]): 70 µL/min/nmol
Fm (Cytochrome P450 3A4 [10]): 0.41
Vmax (Liver microsome [11]): 170 pmol/min/mg
Vmax (Hepatocyte [12]): 80 pmol/min/10^6cells
Vmax [13]: 18 pmol/min/mg
Vmax [14]: 24 pmol/min/mg
CL free (Liver microsome [15]): 5.6 µL/min/mg
Km (Liver microsome [16]): 24 µM
Fm [17]: 0.19
Fm (Cytochrome P450 2C8 [18]): 0.63
Km [19]: 13 µM
Km [20]: 53 µM
fold change (FC) (Homo sapiens [21]): 0.82
Ratio (Homo sapiens [22]): 7.3
fold change (FC) (Homo sapiens [23]): 1.05
Ratio (Homo sapiens [24]): 1.2
fold change (FC) (Homo sapiens [25]): 0.39
CL free (Cytochrome P450 3A4 [26]): 120 µL/min/nmol
Fm (Cytochrome P450 3A4 [27]): 0.39
fold change (FC) (Homo sapiens [28]): 6.4
Ratio (Homo sapiens [29]): 1.9
CL free (Liver microsome [30]): 4.1 µL/min/mg
Km (Liver microsome [31]): 9 µM
fold change (FC) (Homo sapiens [32]): 3.9
Fm (Cytochrome P450 2C8 [33]): 0.41
half-life [34]: 1 h
SMILES: CCOc1cc(CC(=O)N[C@@H](CC(C)C)c2ccccc2N2CCCCC2)ccc1C(=O)O [REPAGLINIDE]

From ChEMBL document CHEMBL3525906, “A comprehensive assessment of repaglinide metabolic pathways: impact of choice of in vitro system and relative enzyme contribution to in vitro clearance” (Drug Metab Dispos, 2012)
